Screening results from PubChem.
Sampled rows, rich in hits. Any-hit rate of the full collection: about 1.5%.
CaV13 FRET inh: Primary screen for inhibitors of IQ motif and Ca2+-dependent inactivation inhibitor domain binding in CACNA1D, Förster resonance energy transfer in living cells, …; HEK cells, CFP/YFP FRET ICDI-IQ, plate reader, 10 min; percent FRET-ratio fall versus neutral wells; inhibition, % at 12.3 µM; 340,000 tested, 0.098% active;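 active = mean replicate inhibition of at least 30% and at least 1% of replicates passing that level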;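 note: 0% = median of the neutral control wells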
RanGTP-Imp inh: disruptors of Ran-importin-beta complex formation – biochemical, FRET, CFP-Ran, YFP-importin-beta, homogeneous, primary screen | cell-free CFP-Ran/YFP-importin-beta FRET ratio | inhibition, % (test concentration not listed) | 300,000 tested, 1.1% active | AID 2216;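 active = more than half of the replicate wells show a fall in the fluorescence ratio signal beyond about 16%, limit read from the data, passing the limit was not always enough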;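 note: 0% = DMSO wells and 100% = Ran loaded with GDP instead of GTP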
Runt-SMMHC FRET: Runt domain-CBFb-SMMHC interaction inhibition; Q01196+Q13951; Cerulean-Runt/Venus-CBFb-SMMHC FRET ratio 530/480, 1 h; inhibition, % at 20 µM; 220,000 tested, 0.74% active;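 active = mean inhibition across duplicate retests at 20 µM reaching about 50%, limit read from the data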;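 note: 0% = DMSO wells and 100% = wells with excess untagged CBFb-SMMHC; inhibitors lower the FRET ratio by blocking Runt binding to CBFb-SMMHC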
Runt-CBFb FRET: Runt domain-CBFb interaction inhibition; Q01196+Q13951; Cerulean-Runt/Venus-CBFb FRET ratio 530/480, 1 h; inhibition, % at 20 µM; 220,000 tested, 0.46% active;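 active = inhibition over about 50% at 20 µM in the single-dose screen, limit read from the data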;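 note: 0% = DMSO wells and 100% = excess unlabeled CBFb competitor control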
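Assay system: Cerulean-Runt domain / Medium: Tris 50 mM pH 7.5, KCl, K2SO4, 0.01% BSA / Timing: protein complex preformed 1 h, compound exposure 1 h, room temperature, dark / Measured by: FRET, excitation 422 nm, emission at 530 and 480 nm / Evaluation: loss of energy transfer signal / Control set: 5 µM unlabeled CBFb as full-inhibition high control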
Hck-Nef inh: blocks Nef-activated human Hck kinase | 220,000 tested, 0.68% active | inhibition, % at 20 µM | Recombinant Hck-YEEI plus Nef, Z-Lyte FRET kinase assay | P08631;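 active = Hck-Nef kinase inhibition above about 50%, limit read from the data; inactive = inhibition below that limit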;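 note: 0% = DMSO with Hck plus Nef and 100% = Hck alone without Nef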
Target sequence (P08631 whole entry, looked up): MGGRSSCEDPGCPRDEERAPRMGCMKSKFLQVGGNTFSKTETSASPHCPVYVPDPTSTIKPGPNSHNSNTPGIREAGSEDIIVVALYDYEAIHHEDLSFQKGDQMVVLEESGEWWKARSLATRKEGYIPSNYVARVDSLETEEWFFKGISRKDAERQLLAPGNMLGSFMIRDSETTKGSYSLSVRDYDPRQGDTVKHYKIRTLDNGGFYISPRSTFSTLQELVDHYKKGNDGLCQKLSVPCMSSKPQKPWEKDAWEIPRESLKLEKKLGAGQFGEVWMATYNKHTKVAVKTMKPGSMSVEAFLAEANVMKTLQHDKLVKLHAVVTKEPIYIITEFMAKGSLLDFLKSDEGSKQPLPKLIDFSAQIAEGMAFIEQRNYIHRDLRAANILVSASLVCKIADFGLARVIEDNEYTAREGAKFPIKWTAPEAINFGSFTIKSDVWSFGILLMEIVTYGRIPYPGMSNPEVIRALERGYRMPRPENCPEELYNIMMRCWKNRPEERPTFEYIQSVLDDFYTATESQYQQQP
YIC FRET counter: counter-screen: alters YIC FRET probe signal; IC50, µM; 1,000 tested, 40% active; shares compounds with RanGTP-Imp inh; Purified YIC probe, intramolecular FRET ratio YFP/CFP; AID 435026;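 active = fitted half-maximal inhibitory concentration no more than tenfold above the top dose tested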
The depositor's hits bear a star; / = not tested or not shown.

SMILES | CaV13 FRET inh | RanGTP-Imp inh | Runt-SMMHC FRET | Runt-CBFb FRET | Hck-Nef inh | YIC FRET counter
COc1ccc(CNc2ccc3c(c2)ncn3-c2ccccc2OC)cc1 | / | 29* | 7 | 6 | -1 | >50
Cc1ccc(C)c(N2N=C(C(=O)Nc3cccnc3)CCC2=O)c1 | -5 | / | / | / | / | /
COc1ccc2cc(C(C)=O)c(=O)oc2c1 | -4 | 19* | 62* | 19 | 4 | 35*
COc1ccc(-c2csc3ncnc(N4CCN(c5ccc(OC)cc5)CC4)c23)cc1 | / | 22* | / | / | / | >50
CCOc1ccc(CCNC(=O)C(C)N2C(=O)CC(C)(C)Sc3ccccc32)cc1 (centres undefined) | -20 | -3 | / | / | / | /
Cn1c2ccccc2c(=O)c2cc(C#CC3=CCCCC3)ccc21 | 8 | / | / | / | / | /
CC1CCN(c2cc(=O)n(C3CCCCC3)c(=O)[nH]2)CC1 | -4 | 31* | 0 | 1 | 1 | >50
CN1CCCN(C(=O)c2cc(=O)[nH]c3ccccc23)c2nc3ccccc3nc21 | -4 | 6 | 3 | 3 | 1 | /
NS(=O)(=O)c1ccc(CCNC(=O)c2ccc3c(=O)n4c(nc3c2)CCCCC4)cc1 | -6 | / | / | / | / | /
CC(=O)C[C@H](O)CC(=O)[C@@H]1OC(=O)CCCCCc2ccccc21 | -3 | / | / | / | / | /
CC(C#N)(NC(=O)CN1CCN(S(=O)(=O)c2ccc(Br)cc2Cl)CC1)C1CC1 (centres undefined) | -6 | / | / | / | / | /
CC1CC(C)CN(c2cc(=O)n(Cc3ccc(F)cc3)c(=O)[nH]2)C1 (centres undefined) | -3 | 60* | -2 | 0 | 0 | >50
O=C(NCc1cccnc1)Nc1cccc(Cl)c1Cl | -6 | 5 | / | / | / | /
Cc1ccc(-c2ccc(/C=C(\C#N)C(N)=S)n2C)cc1 | 10 | 31* | -4 | 46 | -16 | >50
CC(C)CCNC(=O)C(c1ccco1)N(Cc1ccc(F)cc1)C(=O)c1snc(C(N)=O)c1N (centres undefined) | -7 | 29* | 0 | -2 | 6 | >50
O=c1oc2ccccc2cc1-c1csc(Cc2nc(-c3ccc(Cl)cc3)cs2)n1 | -2 | 5 | -16 | -2 | 2 | /
O=C(Cc1ccc(Br)cc1)OCC(=O)N1CCCCCC1 | -5 | / | / | / | / | /
CCOC(=O)c1c(NC(=O)CSc2nnc3c(n2)[nH]c2ccccc23)sc2c1CCN(C)C2 | / | 24* | / | / | 4 | >50
CCOC(=O)C1=C(C)NC(=O)NC1c1cc(Br)c(O)c(OC)c1 (centres undefined) | / | -1 | 0 | 6 | 0 | /
C=CCN1C(=O)/C(=C\c2ccc(OC(=O)c3ccco3)c(OC)c2)SC1=S | -6 | 19* | -8 | -5 | -31 | >50
CCCCOc1ccc(C(=O)N2CCN(c3ncccn3)CC2)cc1 | -1 | 1 | / | / | / | /
O=C(CN1CCCc2ccccc21)Nc1cc(S(=O)(=O)N2CCCC2)ccc1Cl | -2 | / | / | / | / | /
COc1ccc(N2CCN(c3nc4ccccc4n3CC(=O)c3ccccc3)CC2)cc1 | -4 | 9 | -5 | -2 | -10 | /
CCC1CCCCN1C(=O)COc1cccc2c1CCN(C)C2=O (centres undefined) | -6 | 18* | -1 | 0 | -36 | >50
O=C(Nc1cnc2ccccc2c1)c1ccncc1 | -9 | 3 | -2 | 3 | 6 | /
SMILES | CaV13 FRET inh | RanGTP-Imp inh | Runt-SMMHC FRET | Runt-CBFb FRET | Hck-Nef inh | YIC FRET counter
Cc1cccc(NS(=O)(=O)c2ccc(C)c(C(=O)NCc3ccccn3)c2)c1 | -6 | / | / | / | / | /
CCN1C(=S)SC(=O)C1=C1C=C(C)N(Cc2ccco2)C(C)=C1 | -4 | 37* | 47 | 7 | -1 | 11*
CC1(C(=O)O)C=CCN1C(=O)c1ccccc1 (centres undefined) | -6 | 19* | -1 | -2 | -3 | >50
COC(=O)c1c(NC(=O)c2ccc([N+](=O)[O-])o2)sc2c1CCN(C(C)C)C2 | -6 | 16* | / | / | / | >50
NC(=O)NCC(c1ccccc1)C1CCCCC1 (centres undefined) | -5 | 3 | / | / | / | /
Cc1ccc(CN/C=C/C(=O)c2ccc(Br)cc2)cc1 | / | 10 | -2 | -1 | 1 | /
COc1ccc(CNC(=S)NCc2ccc(Cl)cc2)cc1OC | -10 | -1 | / | / | / | /
